An excerpt weighted towards active compounds, which were near 2.9% of everything screened.
E-sel inducer = E-selectin induction on HUVECs; HUVEC E-selectin immunofluorescence imaging; normalized: neutral wells 0, TNF-alpha wells 100; 260,000 compounds, 0.37% hits; activation, % at 7.58 µM;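 active means mean E-selectin-positive cell signal at least 10% of the positive control, reached in at least 60% of replicates, without over 20% cell loss; inconclusive means no rule given, readout overlaps actives, possibly toxicity-flagged; inactive means the rest, including those meeting only one limit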
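Assay system: HUVEC primary endothelial cells. Input: 3,000 HUVEC seeded per well. Doses: one compound dose added by pin transfer. Read-out basis: % PE-positive cells. Benchmarks: TNF-alpha high, DMSO low. Detection: immunofluorescence imaging. Buffer or medium: EGM-2, gelatin.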
DENV2 CPE = protects cells from dengue virus 2 cytopathic effect; DENV2-infected cells, cytopathic effect rescue, plate reader; CPE inhibition, % at 9.99 µM; 350,000 compounds, 1.7% hits; in the data active means CPE inhibition above about 20%, passing the limit was not always enough; inconclusive means no clear call, values can overlap the other calls; tested in BHK-21 cells
SIRT5 block = blocks human SIRT5 desuccinylation of peptide; Q9NXA8; Purified SirT5, succinyl-peptide AMC, trypsin-coupled fluorescence; inhibition, % at 15 µM; 330,000 compounds, 1.1% hits; in the data active means inhibition above about 15%; inconclusive means no clear call, values can overlap the other calls
Target sequence (Q9NXA8 whole entry, looked up): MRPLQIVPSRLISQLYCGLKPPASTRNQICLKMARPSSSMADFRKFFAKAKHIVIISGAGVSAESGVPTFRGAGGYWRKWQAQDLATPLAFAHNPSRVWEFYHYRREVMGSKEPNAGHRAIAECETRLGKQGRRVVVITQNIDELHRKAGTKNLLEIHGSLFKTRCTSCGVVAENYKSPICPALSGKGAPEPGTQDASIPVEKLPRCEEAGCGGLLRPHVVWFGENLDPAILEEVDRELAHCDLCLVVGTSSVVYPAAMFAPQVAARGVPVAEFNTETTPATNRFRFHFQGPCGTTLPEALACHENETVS
Of the large screens only hits and unclear results are named; the others gave an inactive call; ! = not confirmed by another sample.

C/C(=N/Nc1ccccc1[N+](=O)[O-])c1ccc([N+](=O)[O-])cc1	none (no result: E-sel inducer)
CC1CC(C)CN(C(=O)CSCC(=O)Nc2nc(-c3cccs3)cs2)C1 (centres undefined)	none
O=C(Nc1cccc(Cl)c1)c1csc(COCCO)n1	none (no result: SIRT5 block)
O=C(CSc1ccc(-c2ccccn2)nn1)N1CCCCC1	SIRT5 block 15
O=C(Cc1cccnc1)N1CC(=O)N2[C@H](CO)[C@@H](c3ccc(C4=CCCC4)cc3)[C@@H]2C1	none
Cn1c(SCC(=O)N2CCCC2)nc2c(c1=O)SCC2	DENV2 CPE 58.7
COc1ccc(NC(=O)CSc2n[nH]c(-c3ccccc3)n2)cc1S(N)(=O)=O	DENV2 CPE 52.5
COCC(=O)Nc1ccc2c(c1)[C@@H]1C[C@H](CC(=O)OC)O[C@H](CO)[C@@H]1O2	DENV2 CPE 27.8!
Cc1ccc(-c2nn(-c3cc(N4CCNCC4)ccc3[N+](=O)[O-])c(=O)c3ccccc23)cc1	E-sel inducer 66
C[C@@H]1CN([C@H](C)CO)C(=O)Cc2cc(NC(=O)CCCCCC(=O)Nc3ccccc3N)ccc2O[C@H]1CN(C)Cc1ccc(C(F)(F)F)cc1	none
Cc1ccccc1N1C(=O)C2ON(c3ccccc3)C(c3ccco3)C2C1=O (centres undefined)	SIRT5 block 23
CCn1c(Cc2ccccc2)n[nH]c1=S	DENV2 CPE inconclusive, SIRT5 block 30.5
O=C(Nc1ccccc1F)N1C[C@@H]2[C@H](c3ccccc31)[C@@H](CO)N2C(=O)c1ccc(F)cc1	none
C[C@H]1CN([C@@H](C)CO)C(=O)c2ccccc2-c2ccccc2CO[C@H]1CN(C)Cc1ccccc1C(F)(F)F	DENV2 CPE 21, SIRT5 block 17
Cc1cccc(C)c1-n1c(SCC(=O)Nc2ccc(C(=O)O)cc2)nnc1-c1cccc(S(=O)(=O)N(C)C)c1	none (no result: E-sel inducer)
CC(=O)N1CCN(S(=O)(=O)c2cccc(C(=O)N(Cc3ccccc3)c3ccc(C)cc3)c2)CC1	none
CN(C)C(=O)c1ccc(-c2ccc3c(c2)[C@@H]2[C@@H](CCN2C(=O)C2CCCC2)[C@@H](CO)N3C)cc1	DENV2 CPE 65
C[C@@H]1CCCCO[C@@H](CN(C)S(=O)(=O)c2ccc(Cl)cc2)[C@H](C)CN([C@H](C)CO)C(=O)c2cc(NS(=O)(=O)c3ccc(F)cc3)ccc2O1	none (no result: E-sel inducer)
COc1cc(C2CC(=O)c3c(ccc4ccccc34)N2)ccc1O (centres undefined)	none (no result: DENV2 CPE, SIRT5 block)
CCN(C[C@H]1N[C@@](CC)(C(=O)OC)[C@H]2C(=O)N(C)C(=O)[C@@H]12)S(=O)(=O)c1ccc(OC)cc1	DENV2 CPE 26 (no result: E-sel inducer)
O=c1cc(CN2CCCc3ccccc32)nc2sccn12	none (no result: E-sel inducer, SIRT5 block)
O=C(C[C@@H]1C[C@@H]2c3cc(NC(=O)C4CCC4)ccc3O[C@@H]2[C@H](CO)O1)NCc1ccc(-c2ccccc2)cc1	none
O=C(Nc1ccccc1F)N1C[C@@H]2[C@H](c3ccccc31)[C@H](CO)N2C(=O)c1ccc(F)cc1	DENV2 CPE 34.9
N#C[C@@H]1[C@@H](c2ccccc2C2=CCCCC2)[C@@H](CO)N1C(=O)CN1CCOCC1	DENV2 CPE 30
CCOC(=O)c1c(-c2ccc(OC)cc2)csc1/N=C/N(C)C	none
O=C(O)C(c1ccccc1)N1C(=O)/C(=C\c2ccc(-c3ccccc3Cl)o2)SC1=S (centres undefined)	SIRT5 block 33
Cc1cc(C(=O)Nc2cccc3c2O[C@H](CN(C)C)[C@@H](C)CN([C@@H](C)CO)C3=O)n(C)n1	none
O=C(O)CSc1ccn(Cc2ccccc2)c1	DENV2 CPE 51
CCCCCCN1C[C@H](O)[C@@H](n2cc(COC(=O)c3ccccc3)nn2)C[C@@H]1c1ccc(C)cc1	DENV2 CPE inconclusive
C[C@H]1CN([C@@H](C)CO)C(=O)Cc2cc(NC(=O)Nc3ccc4c(c3)OCO4)ccc2O[C@H]1CN(C)Cc1ccc(C(=O)O)cc1	DENV2 CPE 78 (no result: E-sel inducer)
CCOc1ccc(N(CC(=O)Nc2ccc(Cl)cc2)S(C)(=O)=O)cc1	none (no result: SIRT5 block)
Cc1cc(C)cc(NC(=O)c2ccc3c(c2)CCN3S(C)(=O)=O)c1	none (no result: E-sel inducer)
C[C@H]1CN([C@@H](C)CO)C(=O)c2cc(NS(=O)(=O)c3ccc(Cl)cc3)ccc2O[C@H]1CN(C)Cc1ccc(Cl)c(Cl)c1	SIRT5 block 23
COc1ccc(C#Cc2ccc3c(c2)O[C@H](CN(C)S(=O)(=O)c2ccccc2F)[C@@H](C)CN([C@@H](C)CO)S3(=O)=O)cc1	SIRT5 block 15.4
O=C(O)Cc1ccc(NS(=O)(=O)c2ccccc2Br)cc1	none (no result: SIRT5 block)
O=c1cc(CSc2nnc(COc3ccc(Cl)cc3)o2)c2ccccc2[nH]1	none (no result: DENV2 CPE, SIRT5 block)
Cc1cc(C)n2c(NC3CCCCC3)c(-c3ccccn3)nc2n1	DENV2 CPE 29 (no result: SIRT5 block)
C[C@H](CO)N1C[C@H](C)[C@H](CN(C)S(=O)(=O)c2ccccc2C#N)OCc2ccccc2-c2c(n(C)c3ccccc23)C1=O	DENV2 CPE inconclusive
CSC1=C(C#N)C(=O)NC(c2ccc(Cl)cc2)S1 (centres undefined)	none
C[C@@H]1CN([C@@H](C)CO)C(=O)CCCn2cc(nn2)CO[C@@H]1CN(C)S(=O)(=O)c1ccc2c(c1)OCCCO2	DENV2 CPE inconclusive
COc1ccc(S(=O)(=O)N(C)C[C@H]2Oc3cc(C#CC4CC4)ccc3S(=O)(=O)N([C@@H](C)CO)C[C@H]2C)cc1	SIRT5 block 22
C[C@@H]1CN([C@H](C)CO)C(=O)Cc2cc(NC(=O)CCCCCC(=O)Nc3ccccc3N)ccc2O[C@@H]1CN(C)Cc1ccc(C(F)(F)F)cc1	DENV2 CPE 80.7 (no result: SIRT5 block)
O=C(NC1CCCC1)C1C(c2ccc(C(F)(F)F)cc2)=Nc2ccccc2N1C(=O)c1ccco1 (centres undefined)	none
Fc1ccc(NC(=S)NCc2ccccc2Cl)cc1	none (no result: E-sel inducer)
CC(=O)N1CC2(C1)[C@@H](c1ccccc1)[C@@H](CO)N2CC1CCOCC1	DENV2 CPE 22
CC(=O)N1Cc2ccccc2C(C)CC12CCCCC2 (centres undefined)	none
C[C@H](CO)N1C[C@H](C)[C@H](CN(C)Cc2ccccc2C(F)(F)F)OCc2ccccc2-c2ccccc2C1=O	none
C/C(=N\Nc1ccc(Cl)c(C(=O)O)c1)c1ccc2c(c1)OCO2	none
CCN(CC)c1nc(SCCOC(=O)Nc2ccccc2)nc(N(CC)CC)n1	none (no result: E-sel inducer)
COc1ccc(C2NC(=O)NC(C)=C2C(=O)Nc2cccc(C)c2C)cc1 (centres undefined)	DENV2 CPE 60
C[C@@H]1CN([C@@H](C)CO)C(=O)c2cccc(NC(=O)Nc3ccccc3)c2O[C@@H]1CN(C)C(=O)Nc1ccc(C(F)(F)F)cc1	DENV2 CPE 38
CC(=O)C1CCCN(C(=O)c2ccc3oc(CCc4ccccc4)nc3c2)C1 (centres undefined)	none (no result: E-sel inducer)
O=C(O)c1ccc(OCC(F)(F)F)nc1	none
CC(=O)C1=C(O)C(=O)N(c2ccc(O)cc2)C1c1ccccc1[N+](=O)[O-] (centres undefined)	none (no result: E-sel inducer)
CN(C)c1ccc(C(=O)NCc2ccc3c(c2)OCO3)cc1	none (no result: E-sel inducer)
CCC[C@H]1CN(c2ccccc2)C(=O)[C@@H]1CC(=O)Nc1ccccc1	none
COc1ccc([Si](C)(C)[C@H]2[C@H](CCO)O[C@@]3(C(=O)N(Cc4cccc(NC(C)=O)c4)c4ccccc43)[C@@H]2C)cc1	none (no result: E-sel inducer, DENV2 CPE)
C#CCOCCOCCOCCNc1nc(N2CCN(C(=O)CCCCCCCCCCNC(=O)Cn3cc(C[C@@H](C)O)nn3)CC2)nc(N2CCN(C(=O)CCCCCCCCCCNC(=O)[C@H](CO)n3cc(CCCSC)nn3)CC2)n1	DENV2 CPE inconclusive, SIRT5 block 19.5
CN1C(=O)c2cc(NC(=O)Nc3ccc(Cl)cc3)ccc2OC[C@@H]2O[C@H](CC(=O)O)CC[C@H]21	none
Cc1cccn2c(=O)c(C=O)c(N3CCN(C)CC3)nc12	none (no result: E-sel inducer)
Cc1ccc(C(=O)C(C)OC(=O)CCS(=O)(=O)c2ccc(C)cc2)cc1 (centres undefined)	none
CC(=O)Nc1cccc(Oc2nc(NCC3CC3)nc3ccsc23)c1	none
O=C(Nc1ccc2c(c1)[C@H]1C[C@@H](CC(=O)N3CCCCC3)O[C@@H](CO)[C@H]1O2)C1CCC1	DENV2 CPE 25.9 (no result: SIRT5 block)

High-throughput results deposited in PubChem by Broad Institute.
